Source: PMC12239663 (Journal of the American Chemical Society, 2024)
Where two headings read alike, the source gives them in different places.

Legend:
SgvP [1] = target: T1, SgvP (Streptomyces griseoviridis, UniProt R9USI6); test: Type I binding spectra, titration of SgvP with 2
SgvP [2] = target: T1, SgvP; assay type: biochemical; settings: Fdx/Fdr, Opt13, NADP+, TCEP, no apparent intermediates detected
In short: (§1)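 Reactions were run under standard conditions, with a control reaction lacking P450. Peaks containing m/z 496 and m/z 512 were taken as singly- and doubly-oxidized by-products.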

SgvP [3] = target: T1, SgvP; test: In vitro reconstitution of C–S bond formation, SgvP with CamB/CamA; assay type: biochemical; settings: CamB/CamA as redox partners, relative to Fdx/Fdr
SgvP-RhFRed = test: Enzymatic reaction with SgvP-RhFRed chimera; assay type: biochemical, Streptomyces griseoviridis; settings: NADP+, Opt13 for NADPH regeneration; without TCEP; LC-MS
FNS2 = test: Activity of homolog P450-RhFRed chimera FNS2; assay type: biochemical; settings: cell lysates, range of conditions
NK82 = test: Activity of homolog P450-RhFRed chimera NK82; assay type: biochemical; settings: cell lysates, range of conditions
YY64 = test: Activity of homolog P450-RhFRed chimera YY64; assay type: biochemical; settings: cell lysates, range of conditions
SgvP P237T = test: Enzymatic reaction with SgvP mutant P237T; assay type: biochemical, Streptomyces griseoviridis; settings: substrate 2; same reaction conditions as wild-type SgvP
[4] = test system: SgvP P237T with A238 mutated to threonine; test: Enzymatic reaction with SgvP double mutant P237T, A238 to threonine; assay type: biochemical, Streptomyces griseoviridis; settings: substrate 2; P237T activity partially rescued by mutating A238 to threonine
SgvP L337F = test: Enzymatic reaction with SgvP mutant L337F; assay type: biochemical, Streptomyces griseoviridis; settings: substrate 2; same reaction conditions as wild-type SgvP
In short: as §1

SgvP mutants = test: LC-MS by-product analysis of reactions with SgvP mutants; assay type: biochemical, Streptomyces griseoviridis; settings: singly- (m/z = 496) and doubly-oxidized (m/z = 512) by-products, substrate 2
In short: as §1

[5] = Stability under air at ambient temperature; assay type: physicochemical; settings: two weeks
[6] = Stability in aqueous buffer; assay type: physicochemical
[7] = Behavior toward chemical oxidants; assay type: physicochemical

## pre-griseoviridin [compound 2]
SgvP [1]; SgvP incubated with various concentrations of 2
  binding spectrum type: characteristic type I binding spectrum
SgvP [1]; SgvP–2 Kd lower than TleB Kd
  Kd relative to that of TleB (fold lower): 2.5 fold
SgvP [1]; SgvP–2 Kd vs PtmO5 Kd
  Kd relative to that of PtmO5: one order of magnitude higher
SgvP [1]; type I binding spectrum, λmax shifted from 421 nm
  λmax after shift on binding of 2: 386 nm
SgvP [2]
  conversion to griseoviridin (1): nearly full conversion to griseoviridin (1) in approximately three hours
SgvP [3]
  conversion to griseoviridin (1): Analogous results
SgvP-RhFRed
  product of incubation with SgvP-RhFRed: yielded only disulfide
FNS2
  activity of homolog chimera with 2: none of the homologs exhibited any activity
NK82
  activity of homolog chimera with 2: none of the homologs exhibited any activity
YY64
  activity of homolog chimera with 2: none of the homologs exhibited any activity
SgvP P237T
  NMR yield of griseoviridin: 7%
[4]
  NMR yield of griseoviridin: 25%
SgvP L337F
  activity relative to wild-type enzyme: comparable – if not slightly enhanced – activity to the wild-type enzyme
SgvP mutants
  by-products formed: several oxidized by-products had formed
[5]
  stability: degradation: remarkably stable, with no discernable degradation even after two weeks
[6]; TCEP added to the reaction mixture as a reductant
  disulfide formation with TCEP: disulfide formation was effectively prevented
[6]; aqueous conditions, exposure to oxygen, no TCEP, LC-MS
  product in absence of SgvP-RhFRed or in buffer and co-solvent alone: disulfide as the only product
[7]; mCPBA or basic H2O2
  production of 1 with chemical oxidants: we did not observe the production of 1
[7]; mCPBA, crude NMR, sulfinic and sulfonic acids of 2 tentatively detected by LC-MS
  outcome of treatment with mCPBA: intractable mixture
[7]; series of basic hydrogen peroxide conditions
  outcome of treatment with basic H2O2: ester hydrolysis, S-oxidation, or broad degradation
